Data published in ChEMBL document CHEMBL3244045, “2-cyano-1,3-dicarbonyl compounds with antiallergic activity” (1977).

Legend:
Type in all cases: functional
Rattus norvegicus [1] = assay: Antiallergic activity in sc dosed Wistar rat assessed as time between compound administration and ovalbumin challenge to give maximum activity by passive cutaneous anaphylaxis assay
Rattus norvegicus [2] = assay: Antiallergic activity in sc dosed Wistar rat assessed as inhibition of ovalbumin-mediated passive cutaneous anaphylaxis by measuring wheal formation at Tmax
In short: (§1)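 Rat PCA: serum with heat-labile homocytotropic antibody raised in rats to crystallized ovalbumin, Bordetella pertussis vaccine adjuvant; PCA per Ovary–Bier method as modified by Goose and Blair. Test agents as sodium salts, dissolved in pH 7.2 buffer or suspended in 1% methylcellulose by solubility. ED50 from inhibition/log dose line, 95% confidence limits, slope and animal numbers given.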

Rattus norvegicus [3] = assay: Antiallergic activity in po dosed Wistar rat assessed as inhibition of ovalbumin-mediated passive cutaneous anaphylaxis by measuring wheal formation administered 15 to 20 mins prior to ovalbumin challenge; in short: as §1

Row | Compound | Time (Rattus norvegicus [1]) [min] | ED50 (Rattus norvegicus [2]) [µmol/kg] | ED50 (Rattus norvegicus [3]) [µmol/kg]
1 | Cc1ccc2c([O-])c(C#N)c(=O)oc2c1C.[Na+] | 10 | 26.2 | –
2 | N#C[C-]1C(=O)c2cccnc2C1=O.[Na+] (stereo not given) | 10 | 90.6 | –
3 | Cc1ccc2oc(=O)c(C#N)c([O-])c2c1.[Na+] | 10 | 497 | –
4 | Cc1ccc2c([O-])c(C#N)c(=O)oc2c1.[Na+] | 10 | 52.4 | –
5 | CCOc1ccc2c([O-])c(C#N)c(=O)oc2c1.[Na+] | 10 | 15.1 | –
6 | Cc1cc2oc(=O)c(C#N)c([O-])c2cc1C.[Na+] | 10 | 15.2 | –
7 | N#C[C-]1C(=O)c2ccc(Cl)cc2C1=O.[Na+] (stereo not given) | 10 | 59.7 | –
8 | CCc1cc2c(cc1CC)C(=O)[C-](C#N)C2=O.[Na+] | 20 | 10.9 | 60
9 | CCc1cc2oc(=O)c(C#N)c([O-])c2cc1CC.[Na+] | 10 | 7.6 | 60
10 | CCc1cc2c([O-])c(C#N)c(=O)oc2cc1C.[Na+] | 10 | 10.1 | –
11 | O=C([O-])c1cc(=O)c2c(OCC(O)COc3cccc4oc(C(=O)[O-])cc(=O)c34)cccc2o1.[Na+].[Na+] [CROMOLYN SODIUM] | 10 | 13.1 | –
12 | COc1ccc2oc(=O)c(C#N)c([O-])c2c1.[Na+] | 10 | 28.2 | –
13 | N#C[C-]1C(=O)c2ccncc2C1=O.[Na+] (stereo not given) | 10 | 120 | –
14 | N#Cc1c([O-])c2ccccc2oc1=O.[Na+] | 10 | 39.1 | –
15 | N#C[C-]1C(=O)c2ccccc2C1=O.[Na+] | 10 | 85.3 | –
16 | COc1cccc2c1C(=O)[C-](C#N)C2=O.[Na+] (stereo not given) | 10 | 90.2 | –
17 | Cc1cccc2c([O-])c(C#N)c(=O)oc12.[Na+] | 10 | 32.8 | –
18 | Cc1ccc2c(c1)C(=O)[C-](C#N)C2=O.[Na+] (stereo not given) | 10 | 44.1 | –
19 | N#Cc1c([O-])c2cc3c(cc2oc1=O)CCCC3.[Na+] | 10 | 16.4 | –
20 | N#Cc1c([O-])c2cc3ccccc3cc2oc1=O.[Na+] | 10 | 211 | –
21 | Cc1cccc2c1C(=O)[C-](C#N)C2=O.[Na+] (stereo not given) | 10 | 74 | –
22 | Cc1cc2c(cc1C)C(=O)[C-](C#N)C2=O.[Na+] | 10 | 16.3 | –
23 | N#C[C-]1C(=O)c2cc3ccccc3cc2C1=O.[Na+] | 10 | 13.8 | –
24 | CCc1ccc2c([O-])c(C#N)c(=O)oc2c1.[Na+] | 10 | 23.8 | –
